Results published in ChEMBL document CHEMBL4376807, “Hydroxamic Acid Derivatives of β-Carboline/Hydroxycinnamic Acid Hybrids Inducing Apoptosis and Autophagy through the PI3K/Akt/mTOR Pathways” (J Nat Prod, 2019).
Active and inactive are the calls of the source. The rule behind the calls is not given here.

Experiments:
Bel-7402 [1] = assay: Induction of autophagy in human Bel7402 cells assessed as accumulation of autophagic vacuoles at 1 uM after 24 hrs by acridine orange staining based fluorescence microscopic method; format: functional, cell-based
Outline: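 Bel7402 cells (10 000) cultured overnight, then exposed to compound at 1.0 or 5.0 μM, or vehicle. Stained with 1 mg/mL acridine orange for 15−20 min, then dye removed. Red versus green fluorescence viewed by fluorescence microscopy at 400×. Representative images from three independent experiments.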

Bel-7402 [2] = assay: Induction of apoptosis in human Bel7402 cells assessed as annexin-V positive cells at 5 uM after 72 hrs by Annexin-V/PI staining based flow cytometry relative to control; format: functional
Outline: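 Bel7402 cells (10 000) cultured overnight, then exposed to compound at 1.0 or 5.0 μM, or vehicle, for 72 h. Harvested, stained with annexin-V APC and 7-AAD for 15 min. Apoptotic percentage measured by flow cytometry (APC ex 633/em 660 nm; 7-AAD ex 488/em 647 nm). Three separate assays, mean ± SD.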

Homo sapiens [3] = species: Homo sapiens; assay: Selectivity ratio of IC50 for human HDAC3 to IC50 for human HDAC6
Outline: (§1)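 Recombinant human HDAC1, 3, 6 and 8 (fluorimetric kit) incubated with compound over a range of concentrations and Boc-Lys(Ac)-AMC substrate at 37 °C for 60 min. Reaction quenched with lysine developer; after 30 min, fluorescence read at ex 355/em 460 nm. Inhibition taken relative to control and IC50 fitted; ratios built from these IC50s.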

Bel-7402 [4] = assay: Induction of apoptosis in human Bel7402 cells assessed as increase in Bax expression after 72 hrs by Western blot analysis; format: functional, cell-based
Outline: (§2)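 Subconfluent Bel7402 cells (1.5 × 10^5/mL) exposed to vehicle or compound for 72 h, then lysed. Lysates (0.05 mg/lane) run on 12% SDS-PAGE, transferred to nitrocellulose, blocked in 5% nonfat milk. Probed for Bax, Bcl-2, cleaved caspase-3 and cleaved PARP, with HRP secondary and chemiluminescence. Levels normalized to β-actin; three separate assays, mean ± SD.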

[5] = Inhibition of PI3K/AKT/mTOR signaling in human Bel7402 cells assessed as reduction in mTOR phosphorylation after 24 to 72 hrs by Western blot analysis; format: cell-based
Outline: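 Bel7402 cells (1.5 × 10^5/mL) exposed to compound at 1.0 and 2.5 μM for 24 or 72 h. Lysates (0.05 mg/lane) separated on 12% SDS-PAGE and blotted to nitrocellulose. Probed for total Akt, phospho-Akt (Ser473), total mTOR and phospho-mTOR, HRP secondary, chemiluminescent detection. Quantified from three separate assays, mean ± SD.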

[6] = target: T1, Protein deacetylase HDAC6 (Homo sapiens, UniProt Q9UBN7); assay: Inhibition of human HDAC6 using Boc-Lys (Ac)-AMC as substrate incubated for 60 mins by fluorimetric assay
T1 sequence (Q9UBN7 whole entry): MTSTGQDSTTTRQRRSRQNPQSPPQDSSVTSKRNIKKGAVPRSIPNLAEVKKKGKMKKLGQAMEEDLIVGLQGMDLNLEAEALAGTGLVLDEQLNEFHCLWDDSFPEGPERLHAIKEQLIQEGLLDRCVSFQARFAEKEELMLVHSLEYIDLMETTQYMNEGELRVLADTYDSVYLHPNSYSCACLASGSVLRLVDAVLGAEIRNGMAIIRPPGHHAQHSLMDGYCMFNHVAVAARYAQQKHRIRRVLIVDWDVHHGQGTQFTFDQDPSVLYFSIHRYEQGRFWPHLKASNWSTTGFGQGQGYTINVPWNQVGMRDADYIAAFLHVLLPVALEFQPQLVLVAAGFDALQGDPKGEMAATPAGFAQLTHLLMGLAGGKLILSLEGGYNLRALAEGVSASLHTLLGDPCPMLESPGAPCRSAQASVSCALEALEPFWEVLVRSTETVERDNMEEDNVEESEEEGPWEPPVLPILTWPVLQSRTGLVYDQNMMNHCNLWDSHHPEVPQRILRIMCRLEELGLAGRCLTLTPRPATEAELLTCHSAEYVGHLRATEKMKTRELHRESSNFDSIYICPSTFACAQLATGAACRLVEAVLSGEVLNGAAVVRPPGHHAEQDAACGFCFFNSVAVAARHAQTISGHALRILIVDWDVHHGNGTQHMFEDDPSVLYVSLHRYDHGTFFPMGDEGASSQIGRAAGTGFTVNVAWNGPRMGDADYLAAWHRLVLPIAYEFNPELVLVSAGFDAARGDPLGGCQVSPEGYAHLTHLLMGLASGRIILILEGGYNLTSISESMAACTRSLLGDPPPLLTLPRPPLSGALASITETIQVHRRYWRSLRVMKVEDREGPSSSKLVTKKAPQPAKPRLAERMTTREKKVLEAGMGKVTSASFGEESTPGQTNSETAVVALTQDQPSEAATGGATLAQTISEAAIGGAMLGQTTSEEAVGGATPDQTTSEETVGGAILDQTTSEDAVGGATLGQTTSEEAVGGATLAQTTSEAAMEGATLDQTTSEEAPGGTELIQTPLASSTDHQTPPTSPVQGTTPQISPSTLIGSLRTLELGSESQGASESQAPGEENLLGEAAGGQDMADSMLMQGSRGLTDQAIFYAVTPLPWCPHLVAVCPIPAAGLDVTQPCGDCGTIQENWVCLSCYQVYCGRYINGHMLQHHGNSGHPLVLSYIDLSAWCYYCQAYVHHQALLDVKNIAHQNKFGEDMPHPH

HepG2 = assay: Antiproliferative activity against human HepG2 cells after 72 hrs by MTT assay; format: functional, cell-based; settings: HepG2, 72 h
Histone deacetylase 1 = Histone deacetylase 1 (Homo sapiens, UniProt Q13547); assay: Inhibition of HDAC1 (unknown origin) using Boc-Lys (Ac)-AMC as substrate incubated for 60 mins by fluorimetric assay
Chain of Histone deacetylase 1 (Q13547 whole entry): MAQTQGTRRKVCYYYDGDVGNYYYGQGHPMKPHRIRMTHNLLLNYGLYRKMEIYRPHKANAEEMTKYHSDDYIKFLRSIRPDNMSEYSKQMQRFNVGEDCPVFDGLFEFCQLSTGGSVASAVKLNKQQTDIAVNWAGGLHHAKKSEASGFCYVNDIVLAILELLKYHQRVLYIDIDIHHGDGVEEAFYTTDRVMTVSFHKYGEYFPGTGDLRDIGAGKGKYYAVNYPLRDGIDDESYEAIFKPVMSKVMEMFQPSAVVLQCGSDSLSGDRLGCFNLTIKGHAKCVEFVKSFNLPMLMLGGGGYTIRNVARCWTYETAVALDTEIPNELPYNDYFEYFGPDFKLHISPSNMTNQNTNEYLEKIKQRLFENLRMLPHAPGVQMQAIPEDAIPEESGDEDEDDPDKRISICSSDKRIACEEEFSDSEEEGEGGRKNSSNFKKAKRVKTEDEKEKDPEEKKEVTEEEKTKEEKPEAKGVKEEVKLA

SMMC-7721 = assay: Antiproliferative activity against human SMMC7721 cells after 72 hrs by MTT assay; format: functional, cell-based; settings: SMMC-7721, 72 h
Bel-7402 [7] = assay: Antiproliferative activity against human Bel7402 cells after 72 hrs by MTT assay; format: functional, cell-based; settings: Bel-7402, 72 h
Bel-7402 [8] = assay: Induction of apoptosis in human Bel7402 cells assessed as increase in cleaved caspase-3 level at 5 uM after 72 hrs by Western blot analysis; format: functional, cell-based; outline: as §2
Bel-7402 [9] = assay: Induction of autophagy in human Bel7402 cells assessed as upregulation of LC3-2 level at 1 uM after 24 to 72 hrs by Western blot analysis; format: functional, cell-based
Outline: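 Bel7402 cells (1.5 × 10^5/mL) exposed to compound at indicated doses, or vehicle, for 24 or 72 h. Lysates (0.05 mg/lane) separated on 12% SDS-PAGE, blotted to nitrocellulose, blocked in 5% milk. Probed with anti-LC3, anti-p62 and anti-beclin-1, HRP secondary, chemiluminescent detection. Levels quantified relative to β-actin; three separate assays, mean ± SD.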

Homo sapiens [10] = species: Homo sapiens; assay: Selectivity ratio of IC50 for HDAC1 (unknown origin) to IC50 for human HDAC6; outline: as §1
Huh-7 = assay: Antiproliferative activity against human HuH7 cells after 72 hrs by MTT assay; format: functional, cell-based; settings: Huh-7, 72 h

- Ratio IC50 (Homo sapiens [3]): 7 to 11
- IC50 [6]: 0.013 µM
- IC50 (HepG2): 1.4 µM
- IC50 (Histone deacetylase 1): 0.027 µM
- IC50 (SMMC-7721): 2.9 µM
- IC50 (Bel-7402 [7]): 1 µM
- Ratio IC50 (Homo sapiens [10]): 2
- IC50 (Huh-7): 1.1 µM
Structure (SMILES): COc1ccc(-c2nc(NCCCOc3ccc(/C=C/C(=O)NO)cc3OC)cc3c2[nH]c2ccccc23)cc1
- Activity (Bel-7402 [1]): Active
- Activity (Bel-7402 [2]): 73.8%
- Activity (Bel-7402 [4]): Dose-dependent effect
- inhibition [5]: Dose-dependent effect
- Activity (Bel-7402 [8]): Active
- Activity (Bel-7402 [9]): Active
